Results from paper PMC10053980 (ACS infectious diseases, 2023).
Like-named read-outs stand apart in the source and are kept apart here.

Tests used:
[1] = test system: PfCARL^Q821H (S)-SW703-resistant Dd2 clones; assay: Asexual blood-stage EC50; type: cell-based, Plasmodium falciparum
[2] = test system: RF12 (PH-1263-C); assay: [3H]-hypoxanthine incorporation assay, cross-resistance panel; type: cell-based, Plasmodium falciparum
[3] = test system: PfeEF2^Y186N (DDD107498-resistant); assay: as above; type: cell-based, Plasmodium falciparum
[4] = test system: TM90C2B; assay: as above; type: cell-based, Plasmodium falciparum
[5] = test system: P. falciparum 3D7 (Pf3D7); assay: Asexual blood-stage growth inhibition; type: cell-based; settings: Plasmodium falciparum, 3D7, 72 h, read-out: Pf3D7 EC50
[6] = test system: PfD10 attB + yDHODH; assay: Asexual blood-stage growth inhibition; type: cell-based, Plasmodium falciparum; settings: Saccharomyces cerevisiae, read-out: PfD10 attB + yDHODH EC50
Outline: (§1)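 Ring-stage parasites (2% hematocrit, 0.5% parasitemia, final DMSO 0.5%) were exposed to a concentration range for 72 h at 37 °C, 5% CO2. Plates were frozen for at least 16 h and thawed, then SYBR Green lysis buffer was added. Fluorescence was read at 485 nm excitation and 535/528 nm emission. DSM265 (0.8–100 nM) served as plate control. EC50 came from four-parameter nonlinear regression, in technical triplicates with at least 3 biological replicates.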

[7] = test system: P. falciparum Dd2 (PfDd2, parent); assay: Asexual blood-stage growth inhibition; type: cell-based; settings: Plasmodium falciparum
[8] = test system: PfCARL^L1073I C2 clone beta (Polδ mutant); assay: Asexual blood-stage EC50; type: cell-based, Plasmodium falciparum; settings: for EC50: Plasmodium falciparum
[9] = test system: PfCytB^I22L (ELQ300-resistant); assay: [3H]-hypoxanthine incorporation assay, cross-resistance panel; type: cell-based, Plasmodium falciparum
[10] = test system: P. falciparum strain NF54 stage V gametocytes, male gametes; assay: Dual gamete formation assay; type: cell-based, Plasmodium falciparum; settings: 1 μM, 48 h
[11] = test system: PfD10 attB; assay: Asexual blood-stage growth inhibition; type: cell-based; settings: Plasmodium falciparum, read-out: PfD10 attB EC50
Outline: as §1

[12] = test system: PfCARL^I1139K (KAF156-selected); assay: [3H]-hypoxanthine incorporation assay, cross-resistance panel; type: cell-based, Plasmodium falciparum; settings: PfCARL^I1139K relative to parent line Dd2
Outline: (§2)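 Cross-resistance was measured by a modified [3H]-hypoxanthine incorporation assay. Fold differences for lab-generated resistant lines are relative to the Dd2 parent. Values are means from two independent experiments.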

[13] = physchem; type: physicochemical; settings: kinetic from dmso stock
[14] = test system: Dd2; assay: [3H]-hypoxanthine incorporation assay, cross-resistance panel; type: cell-based, Plasmodium falciparum
[15] = test system: PfPI4K^S743T (MMV390048-resistant); assay: as above; type: cell-based, Plasmodium falciparum
[16] = test system: K1; assay: as above; type: cell-based, Plasmodium falciparum
[17] = test system: PfCARL^S1057T (S)-SW703-resistant Dd2 clones; assay: Asexual blood-stage EC50; type: cell-based, Plasmodium falciparum
[18] = test system: 7G8; assay: [3H]-hypoxanthine incorporation assay, cross-resistance panel; type: cell-based, Plasmodium falciparum
[19] = test system: PfDHODH (DSM265-resistant); assay: [3H]-hypoxanthine incorporation assay, cross-resistance panel; type: cell-based, Plasmodium falciparum
Outline: as §2

[20] = test system: Dd2-Polδ (parent); assay: Asexual blood-stage EC50; type: cell-based; settings: Plasmodium falciparum, DD2, read-out: (S)-SW703 EC50
Outline: as §1

[21] = test system: PfACT^Q116K (S)-SW703-resistant Dd2 clone; assay: Asexual blood-stage EC50; type: cell-based, Plasmodium falciparum; settings: for EC50: Plasmodium falciparum
Outline: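 Cloned resistant parasites were exposed to test compound or KAF156 over a concentration range for 72 h at 37 °C (2% hematocrit, 0.5% parasitemia, 0.5% DMSO). Freeze–thaw was followed by SYBR Green lysis and fluorescence at 485/535 or 528 nm. EC50 was fitted by four-parameter regression. Fold shift is relative to the Dd2 parent. Technical triplicates, at least three independent experiments.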

[22] = test system: P. falciparum strain NF54 stage V gametocytes, female gametes; assay: Dual gamete formation assay; type: cell-based; settings: Plasmodium falciparum, NF54, read-out: Inhibition of female gamete formation
[23] = HepG2 cytotoxicity; type: cell-based; settings: human, HepG2 cells
Outline: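 HepG2 cells (600 per well) in EMEM with 5% heat-inactivated FBS and 2 mM glutamine received test compound and were incubated 72 h at 37 °C, 5% CO2. Viability was read by CellTiter Glo (intracellular ATP). CD437 and methotrexate served as positive controls. Two biological runs, each in technical triplicate.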

[24] = test system: NF54; assay: [3H]-hypoxanthine incorporation assay, cross-resistance panel; type: cell-based; settings: Plasmodium falciparum, NF54, read-out: (S)-SW703 EC50
[25] = test system: P. falciparum strain 3D7A; assay: Two color flow cytometry rate of kill assay; type: cell-based, Plasmodium falciparum; settings: 0, 24 or 48 h exposure at 10X EC50; compared with chloroquine and artesunate
[26] = test system: P. berghei liver stage (Pb-Luc sporozoites); assay: Liver stage activity assay; type: cell-based; settings: Plasmodium berghei, read-out: Liver-stage EC50
[27] = in vitro; type: in vitro ADME; settings: human, microsomes
[28] = test system: PfCARL^L830I (S)-SW703-resistant Dd2 clones; assay: Asexual blood-stage EC50; type: cell-based, Plasmodium falciparum
[29] = test system: PfCARL L1073Q mutants; settings: cited from earlier work
[30] = test system: PfACT^S242* CRISPR mutant; settings: cited from earlier work
[31] = Flask 2 clone F3, PfCARL^Q821H, vs Dd2 parent
[32] = Plasmodium falciparum, read-out: (S)-SW703 EC50
[33] = Flask 3 clone D11, PfCARL^S1057T, vs Dd2 parent
[34] = Flask 4 clone F2, PfACT^Q116K, vs Dd2 parent
[35] = Flask 1 clone B4, PfCARL^L830I, vs Dd2 parent

For Cc1cccc(C)c1CC1CN(C(=O)[C@@H](N)Cc2ccc(O)cc2)C1 [(S)-SW703, (S)-2-amino-1-(3-(2,6-dimethylbenzyl)azetidin-1-yl)-3-(4-hydroxyphenyl)propan-1-one], which “(S)-SW703 EC50 fold shift” value [1, 31] is on record?
The value was 52 fold.

And the “(S)-SW703 EC50 fold shift” value ([1]; Flask 3 clone D7, PfCARL^Q821H, vs Dd2 parent)?
The value was 60 fold.

And the EC50 [2, 32]?
The EC50 was 370 ± 10 nM.

And the “(S)-SW703 EC50 fold shift” value ([2]; RF12 relative to NF54)?
Its value is 1.1 fold.

And the “(S)-SW703 EC50 fold shift” value ([3]; PfeEF2^Y186N relative to parent line Dd2)?
The value was 0.91 fold.

What about the EC50 ([3]; {}) of the same molecule?
The EC50 was 270 ± 25 nM.

And the EC50 ([4]; Plasmodium falciparum, TM90C2B, read-out: (S)-SW703 EC50)?
The EC50 was 370 ± 41 nM.

And the “(S)-SW703 EC50 fold shift” value ([4]; TM90C2B relative to NF54)?
Its value is 1.1 fold.

And the EC50 [5]?
The EC50 was 780 ± 92 nM.

And the EC50 [6]?
Its EC50 is 1300 nM.

What about the EC50 ([7]; DD2, 72 h, read-out: PfDd2 EC50) of the same molecule?
The EC50 was 810 ± 150 nM.

And the “(S)-SW703 EC50 fold shift” value ([8]; C2 clone beta, PfCARL^L1073I, vs Dd2-Polδ parent)?
The value was 9.5 fold.

What about the EC50 ([8]; read-out: (S)-SW703 EC50) of the same molecule?
Its EC50 is 8800 ± 1200 nM.

What about the “(S)-SW703 EC50 fold shift” value ([9]; PfCytB^I22L relative to parent line Dd2) of the same molecule?
The value was 0.75 fold.

And the EC50 ([9]; {})?
Its EC50 is 230 ± 46 nM.

And the “Inhibition of male gamete formation” value [10]?
The value was 18.3%.

And the EC50 [11]?
Its EC50 is 1500 nM.

And the “(S)-SW703 EC50 fold shift” value [12]?
The value was greater than 16.6 fold.

What about the solubility ([13]; pH 2, simulated gastric fluid) of the same molecule?
Its solubility is greater than 34 µg/mL.

And the solubility ([13]; pH 6.5, aqueous buffer)?
Its solubility is greater than 34 µg/mL.

And the “(S)-SW703 EC50 fold shift” value ([14]; Dd2 relative to NF54)?
Its value is 0.88 fold.

And the EC50 ([14]; Plasmodium falciparum, DD2, read-out: (S)-SW703 EC50)?
Its EC50 is 300 ± 31 nM.

What about the “(S)-SW703 EC50 fold shift” value ([15]; PfPI4K^S743T relative to parent line Dd2) of the same molecule?
The value was 0.97 fold.

What about the EC50 ([15]; {}) of the same molecule?
Its EC50 is 290 ± 42 nM.

And the “(S)-SW703 EC50 fold shift” value ([16]; K1 relative to NF54)?
Its value is 1.0 fold.

And the EC50 [16, 32]?
The EC50 was 350 ± 39 nM.

And the “(S)-SW703 EC50 fold shift” value ([17]; Flask 1 clone G3, PfCARL^S1057T, vs Dd2 parent)?
Its value is 12 fold.

What about the “(S)-SW703 EC50 fold shift” value [17, 33] of the same molecule?
Its value is 15 fold.

And the “(S)-SW703 EC50 fold shift” value ([17]; Flask 3 clone G5, PfCARL^S1057T, vs Dd2 parent)?
Its value is 16 fold.

And the “(S)-SW703 EC50 fold shift” value ([17]; Flask 4 clone D4, PfCARL^S1057T, vs Dd2 parent)?
Its value is 12 fold.

And the “(S)-SW703 EC50 fold shift” value ([17]; Flask 4 clone G3, PfCARL^S1057T, vs Dd2 parent)?
Its value is 14 fold.

And the “(S)-SW703 EC50 fold shift” value ([18]; 7G8 relative to NF54)?
The value was 1.2 fold.

And the EC50 [18, 32]?
Its EC50 is 410 ± 32 nM.

And the “(S)-SW703 EC50 fold shift” value ([19]; PfDHODH relative to parent line Dd2)?
The value was 0.95 fold.

And the EC50 ([19]; Plasmodium falciparum, DSM265, read-out: (S)-SW703 EC50)?
Its EC50 is 290 ± 9 nM.

What about the EC50 [20] of the same molecule?
Its EC50 is 930 ± 110 nM.

What about the “(S)-SW703 EC50 fold shift” value [21, 34] of the same molecule?
The value was 2.3 fold.

What about the EC50 ([21]; DD2, read-out: (S)-SW703 EC50) of the same molecule?
The EC50 was 1900 ± 240 nM.

And the inhibition at 1 µM [22]?
Its inhibition at 1 µM is 1.2 ± 1.7%.

What about the CC50 at 72 h [23] of the same molecule?
The CC50 at 72 h was greater than 50000 nM.

And the EC50 [24]?
The EC50 was 340 ± 36 nM.

And the “Rate of kill (killing kinetics)” value [25]?
Its value is “fast-killing mechanism”.

What about the EC50 [26] of the same molecule?
The EC50 was 570 ± 210 nM.

And the microsomal CLint [27]?
Its microsomal CLint is 197 µL/min/mg.

And the “(S)-SW703 EC50 fold shift” value [28, 35]?
The value was 31 fold.

And the “(S)-SW703 EC50 fold shift” value ([28]; Flask 1 clone F9, PfCARL^L830I, vs Dd2 parent)?
The value was 31 fold.

And the “(S)-SW703 EC50 fold shift” value ([28]; Flask 2 clone C5, PfCARL^L830I, vs Dd2 parent)?
The value was 32 fold.

What about the “(S)-SW703 EC50 fold shift” value ([28]; Flask 2 clone E8, PfCARL^L830I, vs Dd2 parent) of the same molecule?
Its value is 27 fold.

With CC1(C)c2nc(-c3ccc(F)cc3)c(Nc3ccc(Cl)cc3)n2CCN1C(=O)CN [GNF179] as the molecule, how does the “fold resistance of parasites bearing PfCARL^Q821H mutations” value ([1]; cross-resistance of (S)-SW703-resistant clones) read?
The value was “about 5 fold”.

What about the “resistance conferred by PfCARL L1073Q” value [29] of the same molecule?
The value was “did not confer resistance”.

What about the “resistance conferred by PfACT^S242* CRISPR mutant” value [30] of the same molecule?
Its value is “high-level resistance”.

What does the source list for CC1(C)c2nc(-c3ccc(F)cc3)c(Nc3ccc(F)cc3)n2CCN1C(=O)CN [KAF156, reference compound]?
KAF156 EC50 fold shift [1, 31]: 4.7 fold; EC50 ([1]; Plasmodium falciparum, DD2, read-out: KAF156 EC50, Flask 2 clone F3, PfCARL^Q821H): 57 ± 6.6 nM; EC50 ([7]; DD2, read-out: KAF156 EC50): 12 ± 1.7 nM; EC50 ([8]; read-out: KAF156 EC50): 16 ± 2.7 nM; resistance conferred by PfCARL L1073Q [29]: did not confer resistance; KAF156 EC50 fold shift [17, 33]: 1.5 fold; EC50 ([17]; Plasmodium falciparum, DD2, read-out: KAF156 EC50, Flask 3 clone D11, PfCARL^S1057T): 18 ± 1.8 nM; resistance conferred by PfACT^S242* CRISPR mutant [30]: high-level resistance; KAF156 EC50 fold shift [21, 34]: 1.8 fold; EC50 ([21]; DD2, read-out: KAF156 EC50): 22 ± 4.5 nM; KAF156 EC50 fold shift [28, 35]: 1.8 fold; EC50 ([28]; Plasmodium falciparum, DD2, read-out: KAF156 EC50, Flask 1 clone B4, PfCARL^L830I): 22 ± 3.4 nM
